Results taken from ChEMBL document CHEMBL1128234, “Isothiocyanate-substituted benzyl ether opioid receptor ligands derived from 6 beta-naltrexol” (J Med Chem, 1995).

Key:
[1] = target: Mu-type opioid receptor (Cavia porcellus) (UniProt P97266); assay: Irreversible binding affinity at mu-receptor was evaluated as % of control specific binding remaining washed at concentration of 80 (nM) using [3H]DAMGO radioligand
How it was run: (§1)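 Guinea pig brain homogenate (less cerebellum) in 0.05 M Trizma pH 7.4, diluted 1:60. It was incubated with ligand 60 min at 25 °C, then diluted in ice-cold buffer and centrifuged 10000g. Washed samples were resuspended in buffer, incubated 15 min at 37 °C and recentrifuged. Binding used 1.0 nM [3H]DAMGO for 60 min at 25 °C, with filtration and counting. Nonspecific binding was set with 10 µM naloxone. Triplicates; % specific binding was taken relative to recovery controls.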

[2] = target: Kappa-type opioid receptor (Cavia porcellus) (UniProt P41144); assay: Irreversible binding affinity at Opioid receptor kappa 1 was evaluated as % of control specific binding remaining protected at concentration of 50 (nM) using [3H]U-69593 radioligand
How it was run: (§2)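 Diluted guinea pig brain homogenate is exposed to ligand for 60 min at 25 °C; protected samples are first preincubated 15 min at 37 °C with 1 naloxone. Washed samples are diluted in ice-cold Tris pH 7.4, spun at 10000g for 15 min at 4 °C, then resuspended and incubated 15 min at 37 °C, twice. Read-out is standard radioligand binding, expressed as % of recovery-sample specific binding. Test ligands run in triplicate; reference averaged over three assays.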

[3] = target: Kappa-type opioid receptor (Cavia porcellus) (UniProt P41144); assay: Irreversible binding affinity at Opioid receptor kappa 1 was evaluated as % of control specific binding remaining washed at concentration of 50 (nM) using [3H]U-69593 radioligand; how it was run: as §2
[4] = target: Kappa-type opioid receptor (Cavia porcellus) (UniProt P41144); assay: Irreversible binding affinity at Opioid receptor kappa 1 was evaluated as % of control specific binding remaining unwashed at concentration of 50 (nM) using [3H]U-69593 radioligand; how it was run: as §2
Mu-type opioid receptor = Mu-type opioid receptor (Cavia porcellus, UniProt P97266); assay: Inhibitory concentration was determined against Opioid receptor mu 1 using [3H]- DAMGO radioligand
How it was run: (§3)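 Guinea pig brain (minus cerebellum) homogenate in 0.05 M Tris pH 7.4, diluted 1:60 (0.8-1.5 mg protein/ml). Ligand tested in duplicate at nine concentrations; 60 min at 25 °C. Nonspecific binding defined with naloxone. Filtration, ice-cold buffer rinse, scintillation counting.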

[5] = target: Kappa-type opioid receptor (Cavia porcellus, UniProt P41144); assay: Inhibitory concentration against Opioid receptor kappa 1 using [3H]- U-69,593 radioligand; how it was run: as §3
[6] = target: Mu-type opioid receptor (Cavia porcellus) (UniProt P97266); assay: Irreversible binding affinity at mu-receptor was evaluated as % of control specific binding remaining unwashed at concentration of 80 (nM) using [3H]DAMGO radioligand; how it was run: as §1
[7] = target: Opioid receptors; mu/kappa/delta; assay: Inhibitory concentration was determined against Opioid receptors using [3H]- bremazocine radioligand; format: protein assay, Cavia porcellus; how it was run: as §3
[8] = target: Kappa-type opioid receptor (Cavia porcellus) (UniProt P41144); assay: Irreversible binding affinity at Opioid receptor kappa 1 was evaluated as % of control specific binding remaining unwashed at concentration of 90 (nM) using [3H]U-69593 radioligand; how it was run: as §2
[9] = target: Kappa-type opioid receptor (Cavia porcellus) (UniProt P41144); assay: Irreversible binding affinity at Opioid receptor kappa 1 was evaluated as % of control specific binding remaining protected at concentration of 90 (nM) using [3H]U-69593 radioligand; how it was run: as §2
[10] = target: Mu-type opioid receptor (Cavia porcellus) (UniProt P97266); assay: Irreversible binding affinity at mu-receptor was evaluated as % of control specific binding remaining washed at concentration of 35 (nM) using [3H]-DAMGO radioligand; how it was run: as §1
[11] = target: Kappa-type opioid receptor (Cavia porcellus) (UniProt P41144); assay: Irreversible binding affinity at Opioid receptor kappa 1 was evaluated as % of control specific binding remaining washed at concentration of 90 (nM) using [3H]-U-69,593 radioligand; how it was run: as §2
[12] = target: Mu-type opioid receptor (Cavia porcellus) (UniProt P97266); assay: Irreversible binding affinity at mu-receptor was evaluated as % of control specific binding remaining protected at concentration of 35 (nM) using [3H]DAMGO radioligand; how it was run: as §2
[13] = target: Mu-type opioid receptor (Cavia porcellus) (UniProt P97266); assay: Irreversible binding affinity at mu-receptor was evaluated as % of control specific binding remaining unwashed at concentration of 35 (nM) using [3H]DAMGO radioligand; how it was run: as §1
[14] = target: Mu-type opioid receptor (Cavia porcellus) (UniProt P97266); assay: Irreversible binding affinity at mu-receptor was evaluated as % of control specific binding remaining unwashed at concentration of 10 (nM) using [3H]-DAMGO radioligand Values from 3 separate assays (+/-10%); how it was run: as §2
[15] = target: Mu-type opioid receptor (Cavia porcellus) (UniProt P97266); assay: Irreversible binding affinity at mu-receptor was evaluated as % of control specific binding remaining washed at concentration of 10 (nM) using [3H]DAMGO radioligand Values from 3 separate assays (+/-10%)
[16] = target: Mu-type opioid receptor (Cavia porcellus) (UniProt P97266); assay: Irreversible binding affinity at mu-receptor was evaluated as % of control specific binding remaining protected at concentration of 10 (nM) using [3H]DAMGO radioligand Values from 3 separate assays (+/-10%); how it was run: as §2
[17] = Inhibitory concentration was determined against delta-opioid receptor using [3H]- DPDPE radioligand
[18] = target: Kappa-type opioid receptor (Cavia porcellus) (UniProt P41144); assay: Irreversible binding affinity at Opioid receptor kappa 1 was evaluated as % of control specific binding remaining protected at concentration of 150 (nM) using [3H]U-69593 radioligand; how it was run: as §2
[19] = target: Kappa-type opioid receptor (Cavia porcellus) (UniProt P41144); assay: Irreversible binding affinity at Opioid receptor kappa 1 was evaluated as % of control specific binding remaining washed at concentration of 150 (nM) using [3H]U-69593 radioligand; how it was run: as §2

Mu-type opioid receptor, sequence (P97266 whole entry): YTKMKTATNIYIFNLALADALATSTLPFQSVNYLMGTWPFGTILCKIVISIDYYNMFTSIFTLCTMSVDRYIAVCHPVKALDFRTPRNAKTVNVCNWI
Mu-type opioid receptor (Cavia porcellus), sequence (P97266 whole entry): as above
Kappa-type opioid receptor (Cavia porcellus), sequence (P41144 whole entry): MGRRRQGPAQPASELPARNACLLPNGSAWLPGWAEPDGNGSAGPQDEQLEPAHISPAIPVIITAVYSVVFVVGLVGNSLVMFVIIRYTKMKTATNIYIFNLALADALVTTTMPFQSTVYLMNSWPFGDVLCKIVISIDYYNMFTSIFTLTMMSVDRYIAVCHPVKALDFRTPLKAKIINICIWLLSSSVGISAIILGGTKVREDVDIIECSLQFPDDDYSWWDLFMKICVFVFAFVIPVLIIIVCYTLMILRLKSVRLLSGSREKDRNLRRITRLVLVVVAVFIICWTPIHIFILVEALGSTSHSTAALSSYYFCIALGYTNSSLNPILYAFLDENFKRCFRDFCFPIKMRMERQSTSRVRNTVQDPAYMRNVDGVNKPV
Kappa-type opioid receptor, sequence (P41144 whole entry): as above

Oc1ccc2c3c1O[C@H]1[C@H](OCc4cccc(N=C=S)c4)CC[C@@]4(O)C(C2)N(CC2CC2)CCC314 (stereo partly specified)
Control [1]: 14% | Control [2]: 25% | Control [3]: 25% | Control [4]: 12% | IC50 (Mu-type opioid receptor): 0.027 µM | IC50 [5]: 0.017 µM | Control [6]: 4% | IC50 [7]: 0.027 µM

Oc1ccc2c3c1O[C@H]1[C@H](OCc4ccc(N=C=S)cc4)CC[C@@]4(O)C(C2)N(CC2CC2)CCC314 (stereo partly specified)
Control [8]: 14% | Control [9]: 27% | Control [10]: 46% | Control [11]: 28% | IC50 (Mu-type opioid receptor): 0.0096 µM | IC50 [5]: 0.021 µM | Control [12]: 48% | IC50 [7]: 0.022 µM | Control [13]: 14%

Oc1ccc2c3c1OC1[C@H](OCc4ccccc4)CCC4(O)C(C2)N(CC2CC2)CCC314 (stereo partly specified)
Control [14]: 14% | Control [15]: 100% | Control [16]: 104% | IC50 [17]: 0.0029 µM

Oc1ccc2c3c1O[C@H]1[C@H](OCc4ccccc4CN=C=S)CC[C@@]4(O)C(C2)N(CC2CC2)CCC314 (stereo partly specified)
Control [18]: 45% | IC50 (Mu-type opioid receptor): 0.02 µM | Control [19]: 35% | IC50 [5]: 0.043 µM | IC50 [7]: 0.069 µM
